From BindingDB's records for doi:10.1021/acs.jmedchem.9b00634 (2019) come the findings set out here.

The structures appear in SMILES notation. *1 amine or outer side, *2 acyl side, *3 side chain or, on linkers, in order; H or OH if unused. Where a SMILES comes first, the peptide text is derived from it. The star is where a group is joined. NH(CH2)3O(βDGlc) = OC[C@H]1O[C@@H](OCCCN*)[C@H](O)[C@@H](O)[C@@H]1O; Glutaryl = O=C(CCCC(=O)[*:2])[*:1]

Experiment [1] deals with T1, Solute carrier family 2, facilitated glucose transporter member 1 (Homo sapiens, UniProt P11166).
T1 sequence (P11166 whole entry): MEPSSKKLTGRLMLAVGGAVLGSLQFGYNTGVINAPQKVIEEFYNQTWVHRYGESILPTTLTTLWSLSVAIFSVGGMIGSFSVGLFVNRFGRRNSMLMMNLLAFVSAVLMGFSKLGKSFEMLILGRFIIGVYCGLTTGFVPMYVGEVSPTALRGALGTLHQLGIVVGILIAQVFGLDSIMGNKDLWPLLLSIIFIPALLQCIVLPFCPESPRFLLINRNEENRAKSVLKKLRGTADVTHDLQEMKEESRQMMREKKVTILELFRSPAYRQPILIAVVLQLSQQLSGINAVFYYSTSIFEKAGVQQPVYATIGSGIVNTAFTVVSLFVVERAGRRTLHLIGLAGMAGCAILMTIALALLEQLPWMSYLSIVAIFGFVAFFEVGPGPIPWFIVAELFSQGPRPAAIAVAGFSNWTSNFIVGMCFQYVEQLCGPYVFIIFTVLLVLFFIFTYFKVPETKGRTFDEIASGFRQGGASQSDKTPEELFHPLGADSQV
Nature of the experiment: Binding affinity to GLUT1 in human A549 cells assessed as cytotoxicity by measuring reduction in cell viability measured after 24 hrs by CCK8 assay. Put shortly:
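Cells (A549, H460, H1437, PC-3, HGC-27, MDA-MB-231, HEK-293T, L-02) seeded at about 2×10^3/well and grown overnight. Treated 24 h with a peptide concentration series in serum-free medium. Viability by CCK-8; IC50 taken as 50% inhibition versus untreated cells. Average of three experiments, each in triplicate.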

The nature of experiment [2]: Binding affinity to GLUT1 in human MDA-MB-231 cells assessed as cytotoxicity by measuring reduction in cell viability measured after 24 hrs by CCK8 assay. A general note: Formazan colour is commonly taken as a measure of viable cells.
Experiment [3] is described as follows: Binding affinity to GLUT1 in human NCI-H460 cells assessed as cytotoxicity by measuring reduction in cell viability measured after 24 hrs by CCK8 assay.
Experiment [4] can be described thus: Binding affinity to GLUT1 in human L02 cells assessed as cytotoxicity by measuring reduction in cell viability measured after 24 hrs by CCK8 assay.
A short description of experiment [5]: Binding affinity to GLUT1 in human HGC27 cells assessed as cytotoxicity by measuring reduction in cell viability measured after 24 hrs by CCK8 assay.
Experiment [6] is described as follows: Binding affinity to GLUT1 in human PC3 cells assessed as cytotoxicity by measuring reduction in cell viability measured after 24 hrs by CCK8 assay.
Experiment [7] can be described thus: Binding affinity to GLUT1 in human NCI-H1437 cells assessed as cytotoxicity by measuring reduction in cell viability measured after 24 hrs by CCK8 assay.
Experiment [8] can be described thus: Binding affinity to GLUT1 in human A549 cells assessed as cytotoxicity by measuring reduction in cell viability measured after 24 hrs by CCK8 assay.

Broadly, the IC50 is the concentration at which inhibition is half-maximal. In the case of `CC[C@H](C)[C@H](NC(=O)[C@H](Cc1ccccc1)NC(=O)[C@H](CCCNC(=N)N)NC(=O)[C@H](C)NC(=O)[C@@H](NC(=O)[C@H](CO)NC(=O)[C@H](CCCNC(=N)N)NC(=O)[C@H](CCSC)NC(=O)[C@H](C)NC(=O)[C@H](CCCNC(=N)N)NC(=O)[C@H](Cc1ccccc1)NC(=O)[C@H](Cc1c[nH]c2ccccc12)NC(=O)CNC(=O)[C@H](CCCNC(=N)N)NC(=O)CCCC(=O)NCCCO[C@@H]1O[C@H](CO)[C@@H](O)[C@H](O)[C@H]1O)[C@@H](C)CC)C(=O)N[C@@H](C)C(=O)N[C@@H](CCCNC(=N)N)C(=O)N[C@@H](CCC(=O)O)C(=O)N[C@@H](CCCNC(=N)N)C(=O)N[C@@H](CC(C)C)C(=O)N[C@@H](CCCNC(=N)N)C(=O)N[C@@H](CCC(=O)O)C(=O)N[C@@H](Cc1cnc[nH]1)C(=O)N[C@@H](CC(C)C)C(=O)O` ({NH(CH2)3O(βDGlc)-Glutaryl}-RGWFRAMRSIARFIARERLREHL-OH), the IC50 in experiment [1] was 9.6 µM; in experiment [2] it was 10.1 µM; in experiment [3], 8.5 µM; in experiment [4], 25.9 µM; in experiment [5], 12.6 µM; in experiment [6] it was 6.9 µM.
For the molecule `CC[C@H](C)[C@H](NC(=O)[C@H](Cc1ccccc1)NC(=O)[C@H](CCCNC(=N)N)NC(=O)[C@H](C)NC(=O)[C@@H](NC(=O)[C@H](CO)NC(=O)[C@H](CCCNC(=N)N)NC(=O)[C@H](CCSC)NC(=O)[C@H](C)NC(=O)[C@H](CCCNC(=N)N)NC(=O)[C@H](Cc1ccccc1)NC(=O)[C@H](Cc1c[nH]c2ccccc12)NC(=O)CNC(=O)[C@@H](N)CCCNC(=N)N)[C@@H](C)CC)C(=O)N[C@@H](C)C(=O)N[C@@H](CCCNC(=N)N)C(=O)N[C@@H](CCC(=O)O)C(=O)N[C@@H](CCCNC(=N)N)C(=O)N[C@@H](CC(C)C)C(=O)N[C@@H](CCCNC(=N)N)C(=O)N[C@@H](CCC(=O)O)C(=O)N[C@@H](Cc1cnc[nH]1)C(=O)N[C@@H](CC(C)C)C(=O)O` (H-RGWFRAMRSIARFIARERLREHL-OH), the IC50 in experiment [2] amounted to 10.5 µM; in experiment [7], 16.5 µM; in experiment [3], 12.9 µM; in experiment [8], 14.3 µM; in experiment [4], 12.6 µM; in experiment [5], 12.5 µM. The IC50 in experiment [6] is 15.6 µM.
